Publication PMC8159881 (ACS nano, 2021)

Legend:
INS-1E cells = assay: Glucose-stimulated insulin secretion assay; assay type: cell-based
Summary of the method: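 Lentivirally transduced proinsulin-NanoLuc INS-1E cells were plated overnight (37 °C, 5% CO₂), washed, and held 1 h in KRB (HEPES, BSA) with 2.8 mM glucose. They got peptide for 5 min (2 μM; 5 or 10 μM in one set; DMSO mock), then 20 min in KRB with 20 mM glucose, or 2.8 mM as control. Supernatant luciferase read with coelenterazine.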

[1] = Partitioning and budding in phase-separated GUVs; conditions: for inward budding from the Ld phase of phase-separated GUVs: 10 μM Cy-5-labeled peptide, 30 min
Summary of the method: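 Peptide was applied to the GUVs for 30 min before imaging. Fluorescein at 0.3 μM was added to the external buffer to mark true inward budding, seen as fluorescein-containing intraluminal vesicles.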

Cy5-CVWSLFNTLFM [AH(59-68)]
binding to the plasma membrane of INS-1E cells (INS-1E cells; cells pretreated with peptide): effectively bound to the plasma membrane

Cy5-DHVVWSLFNTLFMNPC [AH(56-71)]
binding of peptide to GUVs in the absence of cholesterol (Inward budding; GUVs without cholesterol): not affected
inward budding of GUVs without cholesterol containing DOPE (Inward budding; GUVs without cholesterol, DOPE 20 mol%): could be rescued
inward budding of GUVs without cholesterol (Inward budding; peptide added to GUVs without cholesterol): failed to induce efficient inward budding
inward budding from the Ld phase of phase-separated GUVs [1]: caused inward budding from this domain

Cy5-LVWHMFLSDNFTNPV [Scrambled AH(56-71)]
inward budding from the Ld phase of phase-separated GUVs [1]: failed to cause inward budding from this phase

FITC-Ahx-DHVVWSLFNTLFMNPC(PAL)CLGF [AH(56-75)]
phase partitioning in phase-separated GUVs ([1]; fluorescently-tagged peptide palmitoylated at Cys71): clearly partitioned to the Ld phase and appeared to concentrate at the phase boundary

lyso-PC [LPC, reference compound]
glucose-stimulated insulin secretion (INS-1E cells; cells pretreated with 20 μM LPC): promoted insulin secretion
budding of GUV membrane on addition of lipid (Inward budding; LPC titrated on preformed GUVs containing POPC and cholesterol): outward budding of the GUV membrane in an LPC dose-dependent manner
